In paper PMC8612936 (The Lancet. Infectious Diseases, 2021):
In brackets after ≈: the same amount, converted by molar mass. Several values for one entry are separate records, joined by “and”; a condition that tells them apart may be missing. Identical values can stand only once. Entries after “also recorded” stand apart in the source; their conditions may differ.

Legend:
Plasmodium falciparum [1] = settings: cited from earlier work
CYP3A4 = settings: preclinical studies, no reference given; cited from earlier work
[2] = Single ascending dose study; format: in vivo, human
Plasmodium falciparum [3] = assay: VIS: parasite clearance kinetics and recrudescence; format: in vivo; settings: for PRR48 (95% CI), second phase: cohort estimate
In short: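 Volunteers were given about 2800 viable P falciparum-infected erythrocytes intravenously on day −8. Parasitaemia was measured by qPCR of the 18S rRNA gene, twice daily from day 4 after inoculation. A single fasted oral dose (150, 400 or 800 mg) was given when parasitaemia was expected to reach ≥5000 parasites/mL. […] Recrudescence was followed to day 28; artemether–lumefantrine was given on recrudescence or at day 21.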

[4] = Volunteer infection study; format: in vivo, human
In short: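 Intravenously inoculated, blood-stage P falciparum-infected healthy volunteers received one fasted oral dose (150, 400 or 800 mg). They stayed in the clinic until day 4, then attended outpatient follow-up to day 44.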

[5] = VIS: M5717 whole-blood pharmacokinetics; format: in vivo; settings: human, po
In short: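 Healthy malaria-naive adults (18–55 y) were inoculated intravenously with about 2800 viable P falciparum-infected erythrocytes on day −8. On day 1 they took a single oral capsule dose (150, 400 or 800 mg) with 250 mL water after fasting ≥8 h, with no food until 4 h. The test compound was measured in whole blood (LLOQ 1 ng/mL), giving AUC0–∞, apparent terminal t½ and Vz/F.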

Plasmodium spp = settings: cited from earlier work
[6] = SAD: M5717 whole-blood pharmacokinetics; format: in vivo, human; settings: for Vd/F / half-life / AUC(0-inf) / AUC(0-t): whole blood; for AUC(0-t): SAD 2100 mg oral, N=1
[7] = oral administration of 3–5 mg/kg; cited from earlier work
M5717-resistant mutants = settings: pyronaridine partnered with M5717; cited from earlier work
[8] = SAD 2100 mg single oral dose, N=1
[9] = SAD, all 49 participants dosed with M5717

## O=C(NCCN1CCCC1)c1cc(-c2ccc(CN3CCOCC3)cc2)nc2ccc(F)cc12 [M5717]
Plasmodium falciparum [1]
  Potency against Plasmodium falciparum: nanomolar potency
CYP3A4
  Active or toxic metabolites: no active or toxic metabolites identified
[2]; 1800 mg only
  M5717-related dizziness: three
[2]; 1800 mg or 2100 mg groups only
  M5717-related blurred vision: four
  M5717-related oral hypoesthesia: three
[2]; SAD 50 mg single oral dose
  Any adverse event: 6 (100%) n (%)
  Moderate adverse event (grade 2): 1 (17%) n (%)
  Moderate adverse event (grade 2) related to study treatment: 0 n (%)
  Severe adverse event (grade 3): 1 (17%) n (%)
[2]; SAD 100 mg single oral dose
  Any adverse event: 5 (83%) n (%)
  Moderate adverse event (grade 2): 1 (17%) n (%)
  Moderate adverse event (grade 2) related to study treatment: 0 n (%)
  Severe adverse event (grade 3): 0 n (%)
[2]; SAD 200 mg single oral dose
  Any adverse event: 3 (50%) n (%)
  Moderate adverse event (grade 2): 0 n (%)
  Moderate adverse event (grade 2) related to study treatment: 0 n (%)
  Severe adverse event (grade 3): 0 n (%)
[2]; SAD 400 mg single oral dose
  Any adverse event: 4 (67%) n (%)
  Moderate adverse event (grade 2): 0 n (%)
  Moderate adverse event (grade 2) related to study treatment: 0 n (%)
  Severe adverse event (grade 3): 0 n (%)
[2]; SAD 600 mg single oral dose
  Any adverse event: 3 (50%) n (%)
  Moderate adverse event (grade 2): 1 (17%) n (%)
  Moderate adverse event (grade 2) related to study treatment: 0 n (%)
  Severe adverse event (grade 3): 0 n (%)
[2]; SAD 1000 mg single oral dose
  Any adverse event: 4 (67%) n (%)
  Moderate adverse event (grade 2): 0 n (%)
  Moderate adverse event (grade 2) related to study treatment: 0 n (%)
  Severe adverse event (grade 3): 0 n (%)
[2]; SAD 1250 mg single oral dose
  Any adverse event: 5 (83%) n (%)
  Moderate adverse event (grade 2): 1 (17%) n (%)
  Moderate adverse event (grade 2) related to study treatment: 1 (17%) n (%)
  Severe adverse event (grade 3): 0 n (%)
[2]; SAD 1800 mg single oral dose
  Any adverse event: 6 (100%) n (%)
  Moderate adverse event (grade 2): 0 n (%)
  Moderate adverse event (grade 2) related to study treatment: 0 n (%)
  Severe adverse event (grade 3): 0 n (%)
[2]; [8]
  Any adverse event: 1 (100%) n (%)
  Any adverse event related to study treatment: 1 (100%) n (%)
  Moderate adverse event (grade 2): 1 (100%) n (%)
  Moderate adverse event (grade 2) related to study treatment: 1 (100%) n (%)
  Severe adverse event (grade 3): 0 n (%)
[2]; SAD and VIS
  Serious adverse events: No adverse event was serious; also recorded: No serious adverse events
  Severity of adverse events related to M5717: mild or moderate
  Vital signs, ECGs, clinical laboratory parameters: No dose-related trends
[2]; [9]
  Participants with adverse events related to M5717: 12 (24%) n (%)
  Participants with at least one adverse event: 37 (76%) n (%)
[2]; single oral dose, healthy adults
  Dose up to which M5717 is well tolerated: ≤ 1250 mg
Plasmodium falciparum [3]; VIS 150 mg, individual participants
  Time of recrudescence after M5717 dosing: 10 days and 11 days and 19 days
Plasmodium falciparum [3]; VIS 150 mg, six participants
  Recrudescence incidence: 50%
Plasmodium falciparum [3]; VIS 400 mg single oral dose, N=6
  PRR48 (95% CI), second phase: 5127 (1006 to 26 132)
Plasmodium falciparum [3]; VIS 400 mg, both participants
  Time of recrudescence after M5717 dosing: 12 days
Plasmodium falciparum [3]; VIS 400 mg, eight participants
  Recrudescence incidence: 25%
Plasmodium falciparum [3]; VIS 800 mg single oral dose, N=7
  PRR48 (95% CI), second phase: 436 (179 to 1061)
Plasmodium falciparum [3]; VIS 800 mg, up to 21 days after dosing
  Recrudescence: No recrudescence
Plasmodium falciparum [3]; VIS 150, 400, 800 mg
  Duration of initial slow parasite clearance phase: 35 to 55 h
  Parasite clearance following M5717 dosing: all participants
[4]; VIS 150 mg single oral dose
  Any adverse event: 6 (100%) n (%)
  Any adverse event related to study treatment: 0 n (%)
  Moderate adverse event (grade 2): 2 (33%) n (%)
  Moderate adverse event (grade 2) related to study treatment: 0 n (%)
  Severe adverse event (grade 3): 0 n (%)
[4]; VIS 400 mg single oral dose
  Any adverse event: 8 (100%) n (%)
  Moderate adverse event (grade 2): 3 (38%) n (%)
  Moderate adverse event (grade 2) related to study treatment: 0 n (%)
  Severe adverse event (grade 3): 0 n (%)
[4]; VIS 800 mg single oral dose
  Any adverse event: 7 (88%) n (%)
  Any adverse event related to study treatment: 0 n (%)
  Moderate adverse event (grade 2): 2 (25%) n (%)
  Moderate adverse event (grade 2) related to study treatment: 0 n (%)
  Severe adverse event (grade 3): 1 (13%) n (%)
[4]; VIS, all 22 participants
  Participants with at least one adverse event after M5717 dosing: 21 (95%) n (%)
[5]; 150 mg
  AUC(0-inf): 3100 ng·h/mL
  Vd/F: 5880 L
  half-life: 106 h
[5]; 400 mg
  Vd/F: 6530 L
  half-life: 146 h
[5]; 800 mg
  Vd/F: 8890 L
  half-life: 193 h
Plasmodium spp; estimated in mice
  Minimum inhibitory concentration (MIC): 3 ng/mL (≈ 6.49 nM)
  Minimum parasiticidal concentration: 10 ng/mL
Plasmodium spp; in vitro and in the mouse efficacy model
  Lag in antimalarial activity: 24 to 48 h
[6]; across dose levels, SAD and VIS
  Time of peak whole-blood concentration after dosing: approximately 2 h
[6]; doses of 150 mg and higher
  Time with M5717 concentration at least 3 ng/mL in all participants: at least 168 h
[6]; doses of 400 mg or higher
  Time with M5717 concentration 10 ng/mL or higher in all participants: at least 168 h
[6]; human, prediction before the study
  Terminal half-life predicted before the study: 250 h
[6]; human, oral
  Vd/F: 5880 to 9510 L
  half-life: 106 to 193 h
[6]; human, oral, 200 mg
  half-life: 133 to 145 h
[6]; human, po, 50 mg
  AUC(0-inf): 997 ng·h/mL
  Vd/F: 7640 L
  half-life: 133 h
[6]; human, po, 100 mg
  AUC(0-inf): 1710 ng·h/mL
  Vd/F: 8890 L
  half-life: 133 h
[6]; human, po, 200 mg
  AUC(0-inf): 3500 ng·h/mL
  Vd/F: 9510 L
  half-life: 145 h
[6]; human, po, 400 mg
  Vd/F: 7100 L
  half-life: 155 h
[6]; human, po, 600 mg
  Vd/F: 7160 L
  half-life: 181 h
[6]; human, po, 1000 mg
  Vd/F: 6770 L
  half-life: 169 h
[6]; human, po, 1250 mg
  Vd/F: 6830 L
  half-life: 180 h
[6]; human, po, 1800 mg
  Vd/F: 7060 L
  half-life: 181 h
[6]; human, po, 2100 mg
  AUC(0-inf): 43000 ng·h/mL
  Vd/F: 7870 L
  half-life: 140 h
[6]; human, po, 2100 mg, AUC0–144h
  AUC(0-t): 27200 ng·h/mL
[6]; human, po, 2100 mg, AUC0–t
  AUC(0-t): 42200 ng·h/mL
[7]
  Half-life in preclinical animal studies: 18 to 20 h

## COc1ccc2nc3cc(Cl)ccc3c(Nc3cc(CN4CCCC4)c(O)c(CN4CCCC4)c3)c2n1 [pyronaridine]
M5717-resistant mutants
  Selection of M5717-resistant mutants: prevented selection of M5717-resistant mutants
